ChEMBL document CHEMBL5500387, “Design, synthesis of combretastatin A-4 piperazine derivatives as potential antitumor agents by inhibiting tubulin polymerization and inducing autophagy in HCT116 cells” (Eur J Med Chem, 2024)

Columns and labels:
Tubulin (Homo sapiens) = Tubulin (Homo sapiens) (UniProt P68371+Q9H4B7+P0DPH7+P68366+Q13509+Q71U36+P04350+Q3ZCM7+P07437+P68363+Q9BQE3+Q6PEY2+Q13885+Q9BVA1+Q9BUF5); assay: Inhibition of tubulin polymerization in human HCT-116 cells measured after 48 hrs by immunofluorescent staining based analysis; assay type: cell-based; settings: dose 0.1-0.3 µM
How it was run: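 HCT116 cells (1×10^5/well suspension) settled on glass slides overnight at 37 °C, 5% CO2. Treated 48 h with 0.1, 0.2 or 0.3 μM, or 0.1% DMSO. Fixed in 4% paraformaldehyde, permeabilised with 0.5% Triton X-100, blocked. Anti-α-tubulin (1:4000) at 4 °C overnight, then Alexa488 anti-mouse IgG 1 h. DAPI mount, confocal imaging.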

A549 [1] = assay: Induction of cell cycle arrest in human A549 cells assessed as accumulation of cells at S phase at 0.1 uM measured after 24 hrs by PI/RNase staining based analysis (reference value: 24.95%); assay type: functional
[2] = Cytotoxicity against human NCM460 cells assessed as inhibition of cell proliferation measured after 72 hrs by CCK-8 assay; assay type: toxicity, cell-based
How it was run: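 NCM460 normal colonic epithelial cells seeded at 2×10^3 cells/well and grown overnight in RPMI-1640 with 10% FBS. Compounds added at a range of concentrations, 0.1% DMSO as negative control, 72 h at 37 °C. Read-out by CCK-8 (10%, 2 h) at 450 nm. Survival = (As−Ab)/(Ac−Ab)×100%; IC50 taken as concentration giving 50% inhibition of proliferation.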

HCT-116 [3] = assay: Induction of cell cycle arrest in human HCT-116 cells assessed as accumulation of cells at S phase at 0.1 uM measured after 24 hrs by PI/RNase staining based flow cytometry analysis (reference value: 38.29%); assay type: functional
A549 [4] = assay: Induction of cell cycle arrest in human A549 cells assessed as accumulation of cells at G2/M phase at 0.2 uM measured after 24 hrs by PI/RNase staining based analysis (reference value: 10.22%); assay type: functional
A549 [5] = assay: Induction of apoptosis in human A549 cells assessed as late apoptotic cells at 0.2 uM measured after 24 hrs by Annexin V-APC/PI staining based flow cytometry analysis (reference value: 0.86%); assay type: functional
HCT-116 [6] = assay: Cytotoxicity against human HCT-116 cells assessed as inhibition of cell proliferation measured after 72 hrs by CCK-8 assay; assay type: functional, cell-based; settings: HCT-116, 72 h
How it was run: (§1)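 Cells seeded at 2×10^3 per well and grown overnight in 10% FBS medium: HCT116 in McCoy's 5A, A549 and AGS in F-12K, SK-MES-1 in DMEM. Compounds added at varied concentrations with 0.1% DMSO control, 72 h at 37 °C. 10% CCK-8 for 2 h, then A450 read. Survival = (As−Ab)/(Ac−Ab)×100%. IC50 from curve fitting.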

AGS = assay: Cytotoxicity against human AGS cells assessed as inhibition of cell proliferation measured after 72 hrs by CCK-8 assay; assay type: functional, cell-based; how it was run: as §1

For `COc1ccc(/C=C(/C(=O)N2CCN(c3ccc(C)cc3)CC2)c2cc(OC)c(OC)c(OC)c2)cc1O`, the inhibition (Tubulin (Homo sapiens)) was “Dose-Dependent Effect”, the Activity (A549 [1]) was 24.95% and the IC50 at 72 h [2] was 1.09 µM. The Activity (HCT-116 [3]) was 31.95%, the Activity (A549 [4]) was 8.51% and the Activity (A549 [5]) was 4.72%. It also gave an IC50 (HCT-116 [6]) of 0.227 µM and an IC50 (AGS) of 0.574 µM.
